Source: PubChem
14-3-3 Bad inh: disrupts binding of bovine 14-3-3 zeta to phospho-Bad peptide; P63103; TR-FRET 14-3-3zeta/Dy647-pBad peptide displacement, 1 h; inhibition, % at 21.7 µM; 220,000 tested, 0.71% active; AID 781;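 active = inhibition above about 70%, limit read from the data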;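 also: 0% = full 14-3-3 plus peptide FRET controls and 100% = background without 14-3-3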
Target sequence (P63103 whole entry, looked up): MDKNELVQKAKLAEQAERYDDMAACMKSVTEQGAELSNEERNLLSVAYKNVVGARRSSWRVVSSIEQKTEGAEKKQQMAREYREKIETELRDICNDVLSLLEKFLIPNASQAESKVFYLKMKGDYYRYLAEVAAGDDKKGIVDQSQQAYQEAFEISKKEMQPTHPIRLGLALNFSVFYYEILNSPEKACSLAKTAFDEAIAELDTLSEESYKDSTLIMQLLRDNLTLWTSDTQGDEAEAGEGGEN
eIF4E 4G PPI: eIF4E/eIF4G interaction inhibition in translation initiation. P63073+Q04637. AID 782. 220,000 tested, 0.37% active. inhibition, % at 21.7 µM. TR-FRET eIF4E-eIF4GI(517-606) binding, 2 h;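 active = inhibition above about 30%, limit read from the data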;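 also: 0% = full FRET control wells and 100% = background wells lacking eIF4GI fragment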
p97 inhibitor: blocks human p97 ATPase activity; P55072; recombinant p97 ATPase, Kinase-Glo ATP luminescence, 3 h; inhibition, % at 8 µM; 220,000 tested, 0.42% active; in the data active = inhibition above about 15%;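 also: 0% = DMSO vehicle and 100% = wells lacking enzyme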
PERK inh: blocks human PERK kinase; inhibition, % at 5.6 µM; CHO PERK-DD fusion, SEAP luminescence translation reporter; 220,000 tested, 0.17% active; Q9NZJ5; AID 1416;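 active = inhibition above the mean inhibition of all tested compounds plus 3 SD, set separately per screening campaign, cut at about 2.9% in these data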;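 also: PERK kinase domain activated by AP20187 dimerizer at 100 nM; 0% = DMSO with dimerizer and 100% = rapamycin at 8.4 µM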
Calb biofilm kill: mixture kills Candida albicans biofilm cells | inhibition, % at 7.6 µM | C. albicans biofilm persisters + clotrimazole, fluorescence viability; primary screen in compound mixtures of four per well | 120,000 tested, 0.02% active;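 active = inhibition above 30.3% in the primary screen of four-compound pools, then above 30% when the compound was retested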;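 also: compounds exposed to preformed 24 h biofilms for 48 h; 0% = untreated biofilm control and 100% = clotrimazole plus chlorhexidine kill blank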
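System: C. albicans CAF4-2 wild-type biofilms; Medium: RPMI/MOPS medium, pH 7.0; Reagent: Clotrimazole, 50 µg/mL; Times: biofilm formation 24 h, compound exposure 48 h, 37 °C; Detection: 2-h Alamar Blue fluorescence, 535/590 nm excitation/emission; Evaluation: percent inhibition of biofilm viability.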
Hck-Nef inh: inhibitors of human Hck kinase activated by Nef; P08631; Recombinant Hck-YEEI plus Nef, Z-Lyte FRET kinase assay; inhibition, % at 20 µM; 220,000 tested, 0.68% active;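 active = Hck-Nef kinase inhibition above about 50%, limit read from the data; inactive = inhibition below that limit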;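 also: 0% = DMSO with Hck plus Nef and 100% = Hck alone without Nef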
Hck-Nef confirm: confirmation of Hck-Nef kinase inhibitors. shares compounds with Hck-Nef inh. Recombinant Hck-YEEI:Nef, Z-Lyte FRET kinase assay. calls only at 10 µM. 1,300 tested, 28% active. AID 463188;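 active = average inhibition of at least 50%, with Z-scores no higher than 3 in both the phospho-tyrosine peptide and fluorescence counterscreens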
An asterisk follows results filed as active; i = inactive; x = no result shown; + = active, no number. Most compounds without a hit are left out; they make up all but 2.2% or so of the library.

SMILES | 14-3-3 Bad inh | eIF4E 4G PPI | p97 inhibitor | PERK inh | Calb biofilm kill | Hck-Nef inh | Hck-Nef confirm
Cc1nn(CCc2nn[nH]n2)c2nc(-c3ccc(C4CCCCC4)cc3)cc(C(F)(F)F)c12 | -14 | 18 | -1 | 0 | 11 | 71* | +
O=C(Nc1ccc2nc(-c3ccco3)c(-c3ccco3)nc2c1)N1CCN(c2ccccn2)CC1 | -3 | 1 | 11 | 0 | 20 | 57* | i
CC(C)C(=O)NNc1nc2ccccc2s1 | 10 | 4 | 0 | 1 | x | 0 | x
Cc1cc(NS(=O)(=O)c2ccccc2)c(C)c(Cl)c1O | 2 | 0 | x | x | x | x | x
O=C(O)c1cccc(N2C(=O)/C(=C/c3ccc(SCc4ccc(Cl)cc4)o3)SC2=S)c1 | 85* | 49* | 6 | 3 | -5 | 82* | +
Cc1ccc(C(=O)NCCN2C3=NC[C@H](Cc4ccc(O)cc4)N3C[C@H]2Cc2ccc(O)cc2)cc1Br | -3 | 5 | x | x | 3 | 8 | x
C/C=C\C=C\C(=O)N1CC2(CC(c3cccc(NC(=O)CC(c4ccccc4)c4ccccc4)c3)=NO2)C[C@H]1C(N)=O (stereo partly drawn) | 1 | 1 | x | x | 9 | 78* | i
COC(=O)C1=CN(CC2CCCO2)C=C(C(=O)OC)C1c1ccccc1C(F)(F)F (stereo not drawn) | -11 | 6 | -1 | 0 | x | 31 | x
COc1cc(/C=C2\SC(=Nc3cccnc3)NC2=O)cc(OC)c1OC | -2 | -5 | 9 | 2 | 13 | 17 | x
COc1cccc(C2CCCCN(C)C2=O)c1 (stereo not drawn) | 2 | -2 | 10 | 2 | 8 | 4 | x
CC(C)COc1ccc(C(=O)CCN2CCCCC2)cc1 | 79* | 2 | -4 | 0 | x | 0 | x
O=C(Cn1nc(-c2ccccc2)c2ccccc2c1=O)Nc1ccc(O)cc1 | 16 | -7 | 6 | 2 | 20 | 29 | x
Cc1cccc(NC(=O)CSc2nc(COc3ccccc3)nc3ccccc23)c1C | -1 | -34 | 1 | 0 | x | 60* | i
COc1ccc(C(=O)Nc2ccccc2C(=O)NC(Cc2ccc(O)cc2)C(=O)NNC(=O)c2ccccc2Cl)cc1 (stereo not drawn) | 1 | -4 | 8 | 1 | 14 | 66* | i
COc1cc(/C=C2/C(=O)N(c3ccccc3)N=C2C)ccc1OS(=O)(=O)c1ccccc1 | -2 | 3 | 6 | 0 | 17 | 1 | x
CCOC(=O)c1c(/N=C/N(C)C)sc(C=O)c1-c1ccccc1 | 1 | 1 | -5 | -1 | 15 | 98* | i
COc1ccc(CNC(=O)CCNS(=O)(=O)c2cccc3nsnc23)cc1 | -7 | 2 | 0 | 1 | -4 | 154* | i
CNc1ccc(Br)cc(C(=O)/C=C/c2cccc(Cl)c2Cl)c1=O | 54 | 16 | 8 | 0 | 0 | 51* | i
C=CCN=C(CC)C1=C(O)CCCC1=O | 2 | 4 | 4 | 1 | x | 1 | x
CC1=C(C#N)C(=O)NC(=O)/C1=C/c1ccc(-c2ccc(S(N)(=O)=O)cc2)o1 | 18 | 15 | 9 | 1 | 3 | 52* | i
CC(C)NC(=O)c1cc2cc([N+](=O)[O-])ccc2s1 | 13 | 6 | 2 | 0 | x | 3 | x
CC(C)(C)OC(=O)N1CCC(CNC(=O)c2ccc(F)cc2)CC1 | 3 | -2 | -2 | -1 | 28 | 16 | x
Cc1cc(=O)oc(C)c1C(=O)Nc1ccc(F)cc1 | -11 | -2 | 7 | -1 | 8 | 19 | x
NS(=O)(=O)c1ccc(-c2ccc(C=O)o2)cc1 | -4 | 4 | 7 | 1 | 1 | 22 | x
